What was measured:
[1] = Growth inhibition of human SF268 cells at 10 uM after 48 hrs by SRB assay relative to control; format: functional; details: SF-268, 48 h, read-out: GI
Outline: (§1)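 NCI 60-cell-line panel, nine tumor subpanels; compounds tested at a single dose of 10 μM in the primary screen.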

[2] = Growth inhibition of human M14 cells at 10 uM after 48 hrs by SRB assay relative to control; format: functional; details: M14, 48 h, read-out: GI; outline: as §1
[3] = Growth inhibition of human RPMI8226 cells at 10 uM after 48 hrs by SRB assay relative to control; format: functional; details: RPMI-8226, 48 h, read-out: GI; outline: as §1
[4] = Growth inhibition of human NCI-H522 cells at 10 uM after 48 hrs by SRB assay relative to control; format: functional; details: NCI-H522, 48 h, read-out: GI; outline: as §1
[5] = Growth inhibition of human HCC2998 cells at 10 uM after 48 hrs by SRB assay relative to control; format: functional; details: HCC 2998, 48 h, read-out: GI; outline: as §1
[6] = Growth inhibition of human SKOV3 cells at 10 uM after 48 hrs by SRB assay relative to control; format: functional; details: SK-OV-3, 48 h, read-out: GI
Outline: (§2)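 Primary screen across the full NCI 60 human tumour cell line panel, which covers nine tumour subpanels. A single dose of 10 μM was applied to each line, and growth was recorded for each cell line.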

[7] = Growth inhibition of human MALME-3M cells at 10 uM after 48 hrs by SRB assay relative to control; format: functional; details: read-out: GI; outline: as §1
[8] = Growth inhibition of human SW620 cells at 10 uM after 48 hrs by SRB assay relative to control; format: functional; details: SW-620, 48 h, read-out: GI; outline: as §2
[9] = Growth inhibition of human PC3 cells at 10 uM after 48 hrs by SRB assay relative to control; format: functional; details: PC-3, 48 h, read-out: GI; outline: as §1
[10] = Growth inhibition of human OVCAR4 cells at 10 uM after 48 hrs by SRB assay relative to control; format: functional; details: OVCAR-4, 48 h, read-out: GI; outline: as §1
[11] = Growth inhibition of human MCF7 cells at 10 uM after 48 hrs by SRB assay relative to control; format: functional; details: MCF7, 48 h, read-out: GI; outline: as §1
Dihydrofolate reductase = target: T1, Dihydrofolate reductase (Bos taurus, UniProt P00376); assay: Inhibition of bovine liver DHFR preincubated for 2 mins followed by addition of FH2 as substrate and NADPH
T1 sequence (P00376 whole entry): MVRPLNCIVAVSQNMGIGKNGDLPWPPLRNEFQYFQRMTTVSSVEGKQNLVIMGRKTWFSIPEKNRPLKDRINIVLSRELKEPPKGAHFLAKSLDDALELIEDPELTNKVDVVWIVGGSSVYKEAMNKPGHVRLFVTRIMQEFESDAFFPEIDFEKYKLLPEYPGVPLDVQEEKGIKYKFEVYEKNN

[12] = Growth inhibition of human SNB75 cells at 10 uM after 48 hrs by SRB assay relative to control; format: functional; details: SNB-75, 48 h, read-out: GI; outline: as §2
[13] = Growth inhibition of human UACC257 cells at 10 uM after 48 hrs by SRB assay relative to control; format: functional; details: UACC-257, 48 h, read-out: GI; outline: as §2
[14] = Growth inhibition of human KM12 cells at 10 uM after 48 hrs by SRB assay relative to control; format: functional; details: KM12, 48 h, read-out: GI; outline: as §1
[15] = Growth inhibition of human SK-MEL-5 cells at 10 uM after 48 hrs by SRB assay relative to control; format: functional; details: SK-MEL-5, 48 h, read-out: GI; outline: as §2
[16] = Growth inhibition of human SF295 cells at 10 uM after 48 hrs by SRB assay relative to control; format: functional; details: SF-295, 48 h, read-out: GI; outline: as §1
[17] = Growth inhibition of human SR cells at 10 uM after 48 hrs by SRB assay relative to control; format: functional; details: read-out: GI; outline: as §2
[18] = Growth inhibition of human HCT15 cells at 10 uM after 48 hrs by SRB assay relative to control; format: functional; details: HCT-15, 48 h, read-out: GI; outline: as §1
[19] = Growth inhibition of human MDA-MB-435 cells at 10 uM after 48 hrs by SRB assay relative to control; format: functional; details: MDA-MB-435, 48 h, read-out: GI; outline: as §1
[20] = Growth inhibition of human NCI-322M cells at 10 uM after 48 hrs by SRB assay relative to control; format: functional; details: read-out: GI; outline: as §1
[21] = Growth inhibition of human A498 cells at 10 uM after 48 hrs by SRB assay relative to control; format: functional; details: A498, 48 h, read-out: GI; outline: as §1
[22] = Growth inhibition of human IGROV1 cells at 10 uM after 48 hrs by SRB assay relative to control; format: functional; details: IGROV-1, 48 h, read-out: GI; outline: as §1
[23] = Growth inhibition of human OVCAR3 cells at 10 uM after 48 hrs by SRB assay relative to control; format: functional; details: OVCAR-3, 48 h, read-out: GI; outline: as §1
[24] = Growth inhibition of human MDA-MB-468 cells at 10 uM after 48 hrs by SRB assay relative to control; format: functional; details: MDA-MB-468, 48 h, read-out: GI; outline: as §1
[25] = Growth inhibition of human COLO205 cells at 10 uM after 48 hrs by SRB assay relative to control; format: functional; details: COLO 205, 48 h, read-out: GI; outline: as §1
[26] = Growth inhibition of human ACHN cells at 10 uM after 48 hrs by SRB assay relative to control; format: functional; details: read-out: GI; outline: as §1

SMILES | inhibition of growth at 10 µM [1] | inhibition of growth at 10 µM [2] | inhibition of growth at 10 µM [3] | inhibition of growth at 10 µM [4] | inhibition of growth at 10 µM [5] | inhibition of growth at 10 µM [6] | inhibition of growth at 10 µM [7] | inhibition of growth at 10 µM [8] | inhibition of growth at 10 µM [9] | inhibition of growth at 10 µM [10] | inhibition of growth at 10 µM [11] | IC50 (Dihydrofolate reductase) | inhibition of growth at 10 µM [12] | inhibition of growth at 10 µM [13] | inhibition of growth at 10 µM [14] | inhibition of growth at 10 µM [15] | inhibition of growth at 10 µM [16] | inhibition of growth at 10 µM [17] | inhibition of growth at 10 µM [18] | inhibition of growth at 10 µM [19] | other results
COc1cc(CSc2nc3ccc(Cl)cc3c(=O)n2-c2ccccc2)cc(OC)c1OC | 22.3% | < 10% | < 10% | 61.6% | 20% | < 10% | 23.5% | 20.3% | 26.8% | 18.3% | 23.1% | 0.8 µM | 24.3% | 10.3% | 50.2% | 18.8% | 15.8% | 54.4% | 47.5% | 75.6% | inhibition of growth at 10 µM [20]: 14.3%; inhibition of growth at 10 µM [21]: 18.3%; inhibition of growth at 10 µM [22]: 27.5%; inhibition of growth at 10 µM [23]: 22.2%; inhibition of growth at 10 µM [24]: 42.7%; inhibition of growth at 10 µM [25]: 15.5%; inhibition of growth at 10 µM [26]: 21.1%
COc1ccc(-n2c(SCc3cc(OC)c(OC)c(OC)c3)nc3ccc(Cl)cc3c2=O)cc1 | 15.2% | < 10% | 33.8% | 16.7% | < 10% | < 10% | < 10% | < 10% | 37.7% | 28.3% | 15.6% | 3 µM | < 10% | 11.2% | 18.7% | 15.1% | 16.7% | < 10% | 19.3% | 12.4% | inhibition of growth at 10 µM [20]: < 10%; inhibition of growth at 10 µM [21]: 49.1%; inhibition of growth at 10 µM [22]: 16.3%; inhibition of growth at 10 µM [23]: < 10%; inhibition of growth at 10 µM [24]: 13.4%; inhibition of growth at 10 µM [25]: < 10%; inhibition of growth at 10 µM [26]: 16.4%

Reference: ChEMBL document CHEMBL3860041, “Synthesis, biological evaluation and molecular modeling study of some new methoxylated 2-benzylthio-quinazoline-4(3H)-ones as nonclassical antifolates” (Bioorg Med Chem Lett, 2016)
